The text below walks through data of ChEMBL document CHEMBL1129463, “Discovery of 1,5-benzodiazepines with peripheral cholecystokinin (CCK-A) receptor agonist activity (II): Optimization of the C3 amino substituent” (J Med Chem, 1996).

Activity calls are given as the source filed them. The calls are words filed in the database; no cut-off is given here.

One may read the IC50 as the concentration that gives 50% inhibition. Broadly, the ED50 is the dose that gives a 50% effect, or the effect in half of the subjects. What is called EC50 is the concentration at which the effect is half-maximal.

For assay [1], the system named is Mus musculus. Description: Compound was tested in vivo Percent Maximal response activity in mouse gallbladder emptying assay at dose of 1 nmol/kg ip.
Assay [2] has as its target T1, Cholecystokinin receptor type A (Homo sapiens, UniProt P32238).
T1 sequence (P32238 whole entry): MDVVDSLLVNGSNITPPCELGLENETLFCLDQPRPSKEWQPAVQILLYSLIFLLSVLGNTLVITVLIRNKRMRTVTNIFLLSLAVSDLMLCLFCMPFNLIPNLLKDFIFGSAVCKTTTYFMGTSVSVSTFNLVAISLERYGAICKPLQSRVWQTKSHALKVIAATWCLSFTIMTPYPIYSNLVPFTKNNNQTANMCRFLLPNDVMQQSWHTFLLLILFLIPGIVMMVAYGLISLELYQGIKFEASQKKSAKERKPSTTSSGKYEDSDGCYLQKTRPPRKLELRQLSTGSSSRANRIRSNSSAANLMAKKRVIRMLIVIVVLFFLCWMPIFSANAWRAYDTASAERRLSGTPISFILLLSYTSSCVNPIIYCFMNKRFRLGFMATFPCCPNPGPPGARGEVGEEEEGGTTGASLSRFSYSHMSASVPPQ
Description: Compound was tested in vitro for its ability to displace [125I]Bolton-Hunter CCK-8 from membrane preparation isolated from CHO-KI cells stably transfected with cDNA of human Cholecystokinin type A receptor. It is filed as cell membranes.

For assay [3], the species on record is Cavia porcellus. Description: Maximum contractile response at 30 uM, normalized to CCK-8 (1 uM). The assay is classed as functional.
The subject of assay [4] is Rattus norvegicus. Description: Compound was tested in vivo for its Percent Maximal anorectic potency in rats at dose of 10 umol/kg po; ia = Inactive. The assay is classed as functional, organism-based.
In assay [5] the test system is Mus musculus. Briefly: Compound was tested in vivo for Percent Maximal response in mouse gallbladder emptying assay at dose of 1 umol/kg po. It is filed as functional.
The test system of assay [6] is Rattus norvegicus. Briefly: Compound was tested in vivo for its anorectic potency in rats at dose of 0.1 umol/kg ip. It is filed as functional.
The species entered for assay [7] is Cavia porcellus. Briefly: In vitro functional activity on the isolated guinea pig gallbladder. Also on record: concentration or dose not given beside the values.
Assay [8] concerns Mus musculus. Description: Compound was tested in vivo for its activity in mouse gallbladder emptying assay at dose of 0.1 umol/kg ip. It is filed as functional.
Assay [9] concerns the target Cholecystokinin receptor (Homo sapiens) (UniProt P32239+P32238). Briefly: Selectivity ratio of inhibition of CCK-A vs CCK-B. The assay is classed as protein assay. In short, it runs like this:
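Displacement of [125I]Bolton-Hunter CCK-8 from membranes of CHO-K1 cells stably transfected with human CCK-A or CCK-B receptor cDNA. pIC50 values were measured for each receptor. The ratio is IC50 CCK-A / IC50 CCK-B.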

Assay [10] concerns Mus musculus. Briefly: Compound was tested in vivo for its activity in mouse gallbladder emptying assay at dose of 1 umol/kg po. The assay is classed as functional.
In assay [11] the target is T2, Gastrin/cholecystokinin type B receptor (Homo sapiens, UniProt P32239).
T2 sequence (P32239 whole entry): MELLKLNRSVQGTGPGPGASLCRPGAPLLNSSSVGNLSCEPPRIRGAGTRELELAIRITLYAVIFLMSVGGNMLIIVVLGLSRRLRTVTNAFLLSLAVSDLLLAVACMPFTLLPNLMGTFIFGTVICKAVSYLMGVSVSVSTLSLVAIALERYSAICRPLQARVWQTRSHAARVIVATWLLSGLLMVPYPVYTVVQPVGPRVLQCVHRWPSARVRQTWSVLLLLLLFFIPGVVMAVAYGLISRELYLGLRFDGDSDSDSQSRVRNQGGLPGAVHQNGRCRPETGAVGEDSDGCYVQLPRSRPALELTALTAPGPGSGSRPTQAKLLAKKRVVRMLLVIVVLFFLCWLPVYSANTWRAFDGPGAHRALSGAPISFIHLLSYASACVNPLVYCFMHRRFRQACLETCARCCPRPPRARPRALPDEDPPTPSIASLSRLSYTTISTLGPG
Description: Compound was tested in vitro for its ability to displace [125I]Bolton-Hunter CCK-8 from membrane preparation isolated from CHO-KI cells stably transfected with cDNA of human Cholecystokinin type B receptor. The assay is classed as cell membranes.

In assay [12] the test system is Rattus norvegicus. Briefly: Compound was tested in vivo for its Percent Maximal anorectic potency in rats at dose of 0.5 umol/kg ip. The assay is classed as functional.
For assay [13], the species on record is Cavia porcellus. Briefly: In-vitro potency on the isolated guinea pig gallbladder. The assay is classed as functional.
Assay [14] relates to Rattus norvegicus. Briefly: Compound was tested in vivo for its anorectic potency in rats at dose of 0.5 umol/kg ip.
The species entered for assay [15] is Cavia porcellus. Description: In vitro Functional activity on the isolated guinea pig gallbladder following incubation at 1 micro M percent contraction normalized to that for CCK-8. In short, it runs like this: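 Contraction is expressed as percent of the CCK-8 (1 μM) response. Non-contracting compounds were tested for antagonism against a CCK-8 curve (10⁻¹¹ to 10⁻⁶ M).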

Assay [16] relates to Rattus norvegicus. Description: Compound was tested in vivo for its Percent Maximal anorectic potency in rats at dose of 1 umol/kg po. The assay is classed as functional.
Assay [17] has as its system Rattus norvegicus. Description: Compound was tested in vivo for its Percent Maximal anorectic potency in rats at dose of 0.1 umol/kg ip. The assay is classed as functional.

With `CC(C)N(C(=O)CN1C(=O)C(NC(=O)c2cc3ccccc3[nH]2)C(=O)N(c2ccccc2)c2ccccc21)c1ccccc1` (stereo unspecified), the Max with Mus musculus [1] was found to be 73%; in the assay filed under Cavia porcellus [3], 49%; with Mus musculus [5], 85%; in the assay with Rattus norvegicus [12], 56%. In addition, the IC50 in assay [2] was 15.8 nM; in assay [11], 316 nM. For the same compound, the Max entry with Rattus norvegicus [4] was “inactive”. In addition, the values for the ED50 with Rattus norvegicus [6], in the assay with Mus musculus [8] and with Mus musculus [10] were 0.095 µmol/kg, 0.005 µmol/kg and 0.3 µmol/kg, respectively. The compound further had an Activity in the assay filed under Cavia porcellus [7] of 49%. Further, the Selectivity ratio in assay [9] is 20. Besides, in the assay filed under Cavia porcellus [13], the response was half-maximal at 501 nM (EC50).
Take `CC(C)N(C(=O)CN1C(=O)C(NC(=O)Nc2cccc(C(=O)O)c2)C(=O)N(c2ccccc2)c2ccccc21)c1ccccc1` (stereo unspecified): the Max was determined as 73% with Mus musculus [1]; 102% in the assay filed under Cavia porcellus [3]; 77% with Mus musculus [5]; 58% in the assay on Rattus norvegicus [16]; 87% in the assay with Rattus norvegicus [17]. The IC50 in assay [2] is 126 nM; in assay [11], 10 nM. Moreover, the values for the ED50 in the assay on Rattus norvegicus [14], in the assay on Mus musculus [8] and with Mus musculus [10] were 0.06 µmol/kg, 0.0071 µmol/kg and 0.055 µmol/kg, respectively. Further, the Activity was 100% in the assay filed under Cavia porcellus [7] and 95% in the assay listed under Cavia porcellus [15]. The same compound showed a concentration giving a half-maximal response (EC50) in the assay listed under Cavia porcellus [13] of 39.8 nM.
